Converted amounts (≈) assume the structure as drawn.
Assays:
Format in all cases: functional
[1] = test system: Escherichia coli; experiment: Antibacterial activity against extended-spectrum beta-lactamase producing Escherichia coli isolate 212648 after 18 hrs by CLSI broth microdilution method; settings: isolate 212648, 18 h
[2] = test system: Escherichia coli; experiment: Selectivity index, ratio of MIC for against extended-spectrum beta-lactamase producing Escherichia coli isolate 208687 to MIC for extended-spectrum beta-lactamase producing Escherichia coli isolate 208687 in presence of BPL
[3] = test system: Escherichia coli; experiment: Antibacterial activity against Escherichia coli isolate 210737 after 18 hrs by CLSI broth microdilution method; settings: isolate 210737, 18 h
[4] = test system: Escherichia coli; experiment: Antibacterial activity against extended-spectrum beta-lactamase producing Escherichia coli isolate 208687 after 18 hrs by CLSI broth microdilution method; settings: isolate 208687, 18 h
[5] = test system: Escherichia coli; experiment: Antibacterial activity against extended-spectrum beta-lactamase producing Escherichia coli isolate 208687 after 18 hrs in presence of BPL by CLSI broth microdilution method; settings: isolate 208687, 18 h
Summary of the method: (§1)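 CLSI broth microdilution against clinical isolates (ESBL E. coli, KPC-2 MDR K. pneumoniae, IMP-4 MDR P. aeruginosa; five per species). Iron limitation: Mueller-Hinton broth supplemented with 16 mg/liter 2,2'-bipyridyl to complex iron and induce iron uptake systems. Read-out: MIC.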

[6] = test system: Escherichia coli; experiment: Antibacterial activity against Escherichia coli isolate 210737 after 18 hrs in presence of BPL by CLSI broth microdilution method; settings: isolate 210737, 18 h; summary of the method: as §1
[7] = test system: Escherichia coli; experiment: Selectivity index, ratio of MIC for against Escherichia coli isolate 210737 to MIC for Escherichia coli isolate 210737 in presence of BPL
[8] = test system: Escherichia coli; experiment: Antibacterial activity against extended-spectrum beta-lactamase producing Escherichia coli isolate 212648 after 18 hrs in presence of BPL by CLSI broth microdilution method; settings: isolate 212648, 18 h; summary of the method: as §1
[9] = test system: Escherichia coli; experiment: Selectivity index, ratio of MIC for against extended-spectrum beta-lactamase producing Escherichia coli isolate 212648 to MIC for extended-spectrum beta-lactamase producing Escherichia coli isolate 212648 in presence of BPL
[10] = test system: Escherichia coli; experiment: Antibacterial activity against extended-spectrum beta-lactamase producing Escherichia coli isolate 209285 after 18 hrs by CLSI broth microdilution method; settings: isolate 209285, 18 h
[11] = test system: Escherichia coli; experiment: Antibacterial activity against extended-spectrum beta-lactamase producing Escherichia coli isolate 209285 after 18 hrs in presence of BPL by CLSI broth microdilution method; settings: isolate 209285, 18 h; summary of the method: as §1
[12] = test system: Escherichia coli; experiment: Selectivity index, ratio of MIC for against extended-spectrum beta-lactamase producing Escherichia coli isolate 209285 to MIC for extended-spectrum beta-lactamase producing Escherichia coli isolate 209285 in presence of BPL
[13] = test system: Escherichia coli; experiment: Antibacterial activity against extended-spectrum beta-lactamase producing Escherichia coli isolate 106342 after 18 hrs by CLSI broth microdilution method; settings: isolate 106342, 18 h
[14] = test system: Escherichia coli; experiment: Antibacterial activity against extended-spectrum beta-lactamase producing Escherichia coli isolate 106342 after 18 hrs in presence of BPL by CLSI broth microdilution method; settings: isolate 106342, 18 h; summary of the method: as §1
[15] = test system: Escherichia coli; experiment: Selectivity index, ratio of MIC for against extended-spectrum beta-lactamase producing Escherichia coli isolate 106342 to MIC for extended-spectrum beta-lactamase producing Escherichia coli isolate 106342 in presence of BPL
[16] = test system: Klebsiella pneumoniae; experiment: Antibacterial activity against KPC-2 producing Klebsiella pneumoniae isolate 212423 after 18 hrs by CLSI broth microdilution method; settings: isolate 212423, 18 h
[17] = test system: Klebsiella pneumoniae; experiment: Antibacterial activity against KPC-2 producing Klebsiella pneumoniae isolate 212423 after 18 hrs in presence of BPL by CLSI broth microdilution method; settings: isolate 212423, 18 h; summary of the method: as §1
[18] = test system: Klebsiella pneumoniae; experiment: Selectivity index, ratio of MIC for against KPC-2 producing Klebsiella pneumoniae isolate 212423 to MIC for against KPC-2 producing Klebsiella pneumoniae isolate 212423 in presence of BPL
[19] = test system: Klebsiella pneumoniae; experiment: Antibacterial activity against KPC-2 producing Klebsiella pneumoniae isolate 209632 after 18 hrs by CLSI broth microdilution method; settings: isolate 209632, 18 h
[20] = test system: Klebsiella pneumoniae; experiment: Antibacterial activity against KPC-2 producing Klebsiella pneumoniae isolate 209632 after 18 hrs in presence of BPL by CLSI broth microdilution method; settings: isolate 209632, 18 h; summary of the method: as §1
[21] = test system: Klebsiella pneumoniae; experiment: Selectivity index, ratio of MIC for against KPC-2 producing Klebsiella pneumoniae isolate 209632 to MIC for against KPC-2 producing Klebsiella pneumoniae isolate 209632 in presence of BPL
[22] = test system: Klebsiella pneumoniae; experiment: Antibacterial activity against KPC-2 producing Klebsiella pneumoniae isolate 209735 after 18 hrs by CLSI broth microdilution method; settings: isolate 209735, 18 h
[23] = test system: Klebsiella pneumoniae; experiment: Antibacterial activity against KPC-2 producing Klebsiella pneumoniae isolate 209735 after 18 hrs in presence of BPL by CLSI broth microdilution method; settings: isolate 209735, 18 h; summary of the method: as §1
[24] = test system: Klebsiella pneumoniae; experiment: Selectivity index, ratio of MIC for against KPC-2 producing Klebsiella pneumoniae isolate 209735 to MIC for against KPC-2 producing Klebsiella pneumoniae isolate 209735 in presence of BPL
[25] = test system: Klebsiella pneumoniae; experiment: Antibacterial activity against KPC-2 producing Klebsiella pneumoniae isolate 212232 after 18 hrs by CLSI broth microdilution method; settings: isolate 212232, 18 h
[26] = test system: Klebsiella pneumoniae; experiment: Antibacterial activity against KPC-2 producing Klebsiella pneumoniae isolate 212232 after 18 hrs in presence of BPL by CLSI broth microdilution method; settings: isolate 212232, 18 h; summary of the method: as §1
[27] = test system: Klebsiella pneumoniae; experiment: Selectivity index, ratio of MIC for against KPC-2 producing Klebsiella pneumoniae isolate 212232 to MIC for against KPC-2 producing Klebsiella pneumoniae isolate 212232 in presence of BPL
[28] = test system: Klebsiella pneumoniae; experiment: Antibacterial activity against KPC-2 producing Klebsiella pneumoniae isolate 212229 after 18 hrs by CLSI broth microdilution method; settings: isolate 212229, 18 h
[29] = test system: Klebsiella pneumoniae; experiment: Antibacterial activity against KPC-2 producing Klebsiella pneumoniae isolate 212229 after 18 hrs in presence of BPL by CLSI broth microdilution method; settings: isolate 212229, 18 h; summary of the method: as §1
[30] = test system: Klebsiella pneumoniae; experiment: Selectivity index, ratio of MIC for against KPC-2 producing Klebsiella pneumoniae isolate 212229 to MIC for against KPC-2 producing Klebsiella pneumoniae isolate 212229 in presence of BPL
[31] = test system: Pseudomonas aeruginosa; experiment: Antibacterial activity against IMP-4 producing Pseudomonas aeruginosa isolate 212886 after 18 hrs by CLSI broth microdilution method; settings: isolate 212886, 18 h
[32] = test system: Pseudomonas aeruginosa; experiment: Antibacterial activity against IMP-4 producing Pseudomonas aeruginosa isolate 212886 after 18 hrs in presence of BPL by CLSI broth microdilution method; settings: isolate 212886, 18 h; summary of the method: as §1
[33] = test system: Pseudomonas aeruginosa; experiment: Selectivity index, ratio of MIC for against IMP-4 producing Pseudomonas aeruginosa isolate 212886 to MIC for against IMP-4 producing Pseudomonas aeruginosa isolate 212886 in presence of BPL
[34] = test system: Pseudomonas aeruginosa; experiment: Antibacterial activity against IMP-4 producing Pseudomonas aeruginosa isolate 209471 after 18 hrs by CLSI broth microdilution method; settings: isolate 209471, 18 h
[35] = test system: Pseudomonas aeruginosa; experiment: Antibacterial activity against IMP-4 producing Pseudomonas aeruginosa isolate 209471 after 18 hrs in presence of BPL by CLSI broth microdilution method; settings: isolate 209471, 18 h; summary of the method: as §1
[36] = test system: Pseudomonas aeruginosa; experiment: Selectivity index, ratio of MIC for against IMP-4 producing Pseudomonas aeruginosa isolate 209471 to MIC for against IMP-4 producing Pseudomonas aeruginosa isolate 209471 in presence of BPL
[37] = test system: Pseudomonas aeruginosa; experiment: Antibacterial activity against IMP-4 producing Pseudomonas aeruginosa isolate 208247 after 18 hrs by CLSI broth microdilution method; settings: isolate 208247, 18 h
[38] = test system: Pseudomonas aeruginosa; experiment: Antibacterial activity against IMP-4 producing Pseudomonas aeruginosa isolate 208247 after 18 hrs in presence of BPL by CLSI broth microdilution method; settings: isolate 208247, 18 h; summary of the method: as §1
[39] = test system: Pseudomonas aeruginosa; experiment: Selectivity index, ratio of MIC for against IMP-4 producing Pseudomonas aeruginosa isolate 208247 to MIC for against IMP-4 producing Pseudomonas aeruginosa isolate 208247 in presence of BPL
[40] = test system: Pseudomonas aeruginosa; experiment: Antibacterial activity against IMP-4 producing Pseudomonas aeruginosa isolate 209321 after 18 hrs by CLSI broth microdilution method; settings: isolate 209321, 18 h
[41] = test system: Pseudomonas aeruginosa; experiment: Antibacterial activity against IMP-4 producing Pseudomonas aeruginosa isolate 209321 after 18 hrs in presence of BPL by CLSI broth microdilution method; settings: isolate 209321, 18 h; summary of the method: as §1
[42] = test system: Pseudomonas aeruginosa; experiment: Selectivity index, ratio of MIC for against IMP-4 producing Pseudomonas aeruginosa isolate 209321 to MIC for against IMP-4 producing Pseudomonas aeruginosa isolate 209321 in presence of BPL
[43] = test system: Pseudomonas aeruginosa; experiment: Antibacterial activity against IMP-4 producing Pseudomonas aeruginosa isolate 207272 after 18 hrs by CLSI broth microdilution method; settings: isolate 207272, 18 h
[44] = test system: Pseudomonas aeruginosa; experiment: Antibacterial activity against IMP-4 producing Pseudomonas aeruginosa isolate 207272 after 18 hrs in presence of BPL by CLSI broth microdilution method; settings: isolate 207272, 18 h; summary of the method: as §1
[45] = test system: Pseudomonas aeruginosa; experiment: Selectivity index, ratio of MIC for against IMP-4 producing Pseudomonas aeruginosa isolate 207272 to MIC for against IMP-4 producing Pseudomonas aeruginosa isolate 207272 in presence of BPL

CC(=O)OC[C@@H]1[C@H](NC(=O)/C(=N\OC(c2cc(=O)c(O)cn2O)C(C)C)c2csc(N)n2)C(=O)N1S(=O)(=O)O (stereo not given in full)
MIC [1]: 1 µg/mL (≈ 1.7 µM)
Selectivity Index [2]: 4
MIC [3]: 0.5 µg/mL (≈ 0.85 µM)
MIC [4]: 1 µg/mL (≈ 1.7 µM)
MIC [5]: 0.25 µg/mL
MIC [6]: 0.5 µg/mL
Selectivity Index [7]: 1
MIC [8]: 0.5 µg/mL
Selectivity Index [9]: 2
MIC [10]: 1 µg/mL (≈ 1.7 µM)
MIC [11]: 0.5 µg/mL
Selectivity Index [12]: 2
MIC [13]: 1 µg/mL (≈ 1.7 µM)
MIC [14]: 1 µg/mL
Selectivity Index [15]: 1
MIC [16]: 2 µg/mL (≈ 3.4 µM)
MIC [17]: 1 µg/mL
Selectivity Index [18]: 2
MIC [19]: 2 µg/mL (≈ 3.4 µM)
MIC [20]: 1 µg/mL
Selectivity Index [21]: 2
MIC [22]: 2 µg/mL (≈ 3.4 µM)
MIC [23]: 1 µg/mL
Selectivity Index [24]: 2
MIC [25]: 8 µg/mL (≈ 13.6 µM)
MIC [26]: 0.5 µg/mL
Selectivity Index [27]: 16
MIC [28]: 2 µg/mL (≈ 3.4 µM)
MIC [29]: 1 µg/mL
Selectivity Index [30]: 2
MIC [31]: > 64 µg/mL
MIC [32]: 16 µg/mL
Selectivity Index [33]: >4
MIC [34]: 64 µg/mL (≈ 109 µM)
MIC [35]: 32 µg/mL
Selectivity Index [36]: 2
MIC [37]: 64 µg/mL (≈ 109 µM)
MIC [38]: 64 µg/mL
Selectivity Index [39]: 1
MIC [40]: 64 µg/mL (≈ 109 µM)
MIC [41]: 64 µg/mL
Selectivity Index [42]: 1
MIC [43]: > 64 µg/mL
MIC [44]: 64 µg/mL
Selectivity Index [45]: >1

CC(C)C(O/N=C(\C(=O)N[C@@H]1C(=O)N(S(=O)(=O)O)[C@@H]1CO)c1csc(N)n1)c1cc(=O)c(O)cn1O (stereo not given in full)
MIC [1]: 64 µg/mL (≈ 117 µM)
Selectivity Index [2]: 2
MIC [3]: > 64 µg/mL
MIC [4]: 64 µg/mL (≈ 117 µM)
MIC [5]: 32 µg/mL
MIC [6]: > 64 µg/mL
Selectivity Index [7]: 1 - 2
MIC [8]: 64 µg/mL
Selectivity Index [9]: 1
MIC [10]: 64 µg/mL (≈ 117 µM)
MIC [11]: 32 µg/mL
Selectivity Index [12]: 2
MIC [13]: 64 µg/mL (≈ 117 µM)
MIC [14]: 64 µg/mL
Selectivity Index [15]: 1
MIC [16]: 8 µg/mL (≈ 14.6 µM)
MIC [17]: 8 µg/mL
Selectivity Index [18]: 1
MIC [19]: 8 µg/mL (≈ 14.6 µM)
MIC [20]: 2 µg/mL
Selectivity Index [21]: 4
MIC [22]: 16 µg/mL (≈ 29.3 µM)
MIC [23]: 16 µg/mL
Selectivity Index [24]: 1
MIC [25]: 16 µg/mL (≈ 29.3 µM)
MIC [26]: 2 µg/mL
Selectivity Index [27]: 8
MIC [28]: 8 µg/mL (≈ 14.6 µM)
MIC [29]: 4 µg/mL
Selectivity Index [30]: 2
MIC [31]: > 64 µg/mL
MIC [32]: 16 µg/mL
Selectivity Index [33]: >4
MIC [34]: > 64 µg/mL
MIC [35]: > 64 µg/mL
Selectivity Index [36]: 1 - 4
MIC [37]: > 64 µg/mL
MIC [38]: > 64 µg/mL
Selectivity Index [39]: 1 - 4
MIC [40]: 64 µg/mL (≈ 117 µM)
MIC [41]: 64 µg/mL
Selectivity Index [42]: 1
MIC [43]: > 64 µg/mL
MIC [44]: > 64 µg/mL
Selectivity Index [45]: 1 - 4

Reference: ChEMBL document CHEMBL4152188, “Design, synthesis and biological evaluation of C(4) substituted monobactams as antibacterial agents against multidrug-resistant Gram-negative bacteria” (Eur J Med Chem, 2018)
